Test results as given in ChEMBL document CHEMBL3804778, “Astemizole Derivatives as Fluorescent Probes for hERG Potassium Channel Imaging” (ACS Med Chem Lett, 2016).

Legend:
[1] = tested on: HT-29; assay: Cytotoxicity against human HT-29 cells after 24 hrs by MTT assay; format: cell-based; conditions: HT-29, 24 h
How it was run: (§1)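 MTT viability assay in hERG-transfected HEK293 cells and in HT-29 cells exposed to probe. Half-maximal inhibitory concentration was derived for each cell line and reported as mean ± deviation.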

[2] = tested on: HEK293; assay: Cytotoxicity against human ERG transfected HEK293 cells after 24 hrs by MTT assay; format: cell-based; conditions: HEK293, 24 h; how it was run: as §1
[3] = target: T1, Voltage-gated inwardly rectifying potassium channel KCNH2 (Homo sapiens, UniProt Q12809); assay: Displacement of [3H] dofetilide from human ERG channel expressed in HEK293 cell membranes incubated for 2 hrs by scintillation counting analysis
T1 sequence (Q12809 whole entry): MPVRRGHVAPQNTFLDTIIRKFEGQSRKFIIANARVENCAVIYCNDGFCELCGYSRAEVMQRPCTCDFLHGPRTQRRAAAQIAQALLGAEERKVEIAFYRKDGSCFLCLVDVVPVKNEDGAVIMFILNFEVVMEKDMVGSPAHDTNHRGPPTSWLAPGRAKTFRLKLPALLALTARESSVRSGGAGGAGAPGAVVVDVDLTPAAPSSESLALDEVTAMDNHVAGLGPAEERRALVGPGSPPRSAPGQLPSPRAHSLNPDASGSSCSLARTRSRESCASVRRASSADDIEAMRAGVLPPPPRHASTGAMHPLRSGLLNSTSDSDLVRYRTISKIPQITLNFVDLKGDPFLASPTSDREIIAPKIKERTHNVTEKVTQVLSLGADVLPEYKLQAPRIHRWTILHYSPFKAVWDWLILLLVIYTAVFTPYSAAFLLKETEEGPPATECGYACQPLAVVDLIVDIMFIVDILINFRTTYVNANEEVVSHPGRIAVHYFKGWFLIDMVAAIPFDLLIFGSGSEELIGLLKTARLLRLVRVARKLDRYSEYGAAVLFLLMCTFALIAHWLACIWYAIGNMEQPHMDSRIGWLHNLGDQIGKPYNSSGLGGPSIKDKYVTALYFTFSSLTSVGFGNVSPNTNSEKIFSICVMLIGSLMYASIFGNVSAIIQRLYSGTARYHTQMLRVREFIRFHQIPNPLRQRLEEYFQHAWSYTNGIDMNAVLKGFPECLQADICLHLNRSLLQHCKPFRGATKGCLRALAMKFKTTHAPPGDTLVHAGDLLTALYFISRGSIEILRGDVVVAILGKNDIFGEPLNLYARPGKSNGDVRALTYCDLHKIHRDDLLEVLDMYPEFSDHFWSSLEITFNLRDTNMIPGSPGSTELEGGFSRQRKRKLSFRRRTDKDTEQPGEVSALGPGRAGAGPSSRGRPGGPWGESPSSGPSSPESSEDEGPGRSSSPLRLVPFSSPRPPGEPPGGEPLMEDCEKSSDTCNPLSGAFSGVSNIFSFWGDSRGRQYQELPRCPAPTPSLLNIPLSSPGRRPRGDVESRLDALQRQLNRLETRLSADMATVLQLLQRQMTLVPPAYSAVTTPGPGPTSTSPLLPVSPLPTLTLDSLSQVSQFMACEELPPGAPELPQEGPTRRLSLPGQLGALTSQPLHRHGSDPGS

[4] = target: T1, Voltage-gated inwardly rectifying potassium channel KCNH2; assay: Binding affinity to ERG channel in human HT-29 cells assessed as fluorescence signal at 0.5 uM incubated for 10 mins by fluorescence microscopic imaging analysis in presence of astemizole; format: cell-based; conditions: ht-29, 10 min
How it was run: (§2)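 Competition imaging in hERG-transfected HEK293 or HT-29 cells. Cells were co-incubated with 100 μM astemizole and 0.5 μM probe, then imaged by fluorescence microscopy in bright field and the GFP channel. Cell autofluorescence, with and without astemizole, was checked separately.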

[5] = target: T1, Voltage-gated inwardly rectifying potassium channel KCNH2; assay: Binding affinity to human ERG channel expressed in HEK293 cells assessed as fluorescence signal at 0.5 uM incubated for 10 mins by fluorescence microscopic imaging analysis in presence of astemizole; format: cell-based; conditions: hek293, 10 min; how it was run: as §2
[6] = target: T1, Voltage-gated inwardly rectifying potassium channel KCNH2; assay: Binding affinity to human ERG channel expressed in HEK293 cells assessed as fluorescence signal at 0.5 uM incubated for 10 mins by fluorescence microscopic imaging analysis; format: cell-based; conditions: hek293, 10 min
How it was run: (§3)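 Live-cell fluorescence microscopy of hERG-transfected HEK293 cells or HT-29 colorectal cancer cells incubated with probe at 0.5 μM. Images were taken in bright field and in the GFP channel. Probe photophysics were characterised at 10 μM in PBS, pH 7.4.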

[7] = target: T1, Voltage-gated inwardly rectifying potassium channel KCNH2; assay: Binding affinity to ERG channel in human HT-29 cells assessed as fluorescence signal at 0.5 uM incubated for 10 mins by fluorescence microscopic imaging analysis; format: cell-based; conditions: ht-29, 10 min; how it was run: as §3

Row | SMILES | IC50 [1] | IC50 [2] | IC50 [3] | Ki [3] | Activity [4] | Activity [5] | Activity [6] | Activity [7]
1 | COc1ccc(CCN2CCC(Nc3nc4ccccc4n3Cc3ccc(F)cc3)CC2)cc1 [ASTEMIZOLE] | 15.4 µM | 5.1 µM |  |  |  |  |  | 
2 | CC(=O)Nc1ccc2c3c(cccc13)C(=O)N(CCCCN1CCC(Nc3nc4ccccc4n3Cc3ccc(F)cc3)CC1)C2=O | 18.6 µM | 7.2 µM |  |  |  |  |  | 
3 | O=[N+]([O-])c1ccc(NCCCCN2CCC(Nc3nc4ccccc4n3Cc3ccc(F)cc3)CC2)c2nonc12 | 36.1 µM | 12.5 µM | 0.025 µM | 0.012 µM | Not Active | Not Active | Active | Active
4 | CCN(CC)c1ccc2cc(C(=O)NCCCCN3CCC(Nc4nc5ccccc5n4Cc4ccc(F)cc4)CC3)c(=O)oc2c1 | 9.9 µM | 4.7 µM |  |  |  |  |  | 
